Measurements reported in ChEMBL document CHEMBL1145051, “Synthesis and biological evaluation of 3-alkoxy analogues of flavone-8-acetic acid” (J Med Chem, 2003).

Columns and labels:
[1] = Potency ratio was determined against human monocytes versus DMXAA (Dimethylxanthenone-4-acetic acid); less potent; assay type: functional
Method in brief: (§1)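 Ratio of reference IC50 (FAA or DMXAA) to analogue IC50 in the effector-cell coculture assay: mouse peritoneal macrophages or adherent human PBMC pretreated 24 h with drug, then C13* target cells added for 24 h, lysis by MTT. IC50 and ratios by Litchfield–Wilcoxon; three experiments in triplicate.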

[2] = Indirect antitumor effect was measured as cytotoxicity with human monocytes pretreated with compounds; assay type: functional
Method in brief: (§2)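 Adherent human PBMC (Ficoll isolation, 2 h adherence, washed) pretreated 24 h with 25, 50, 100 μM in RPMI 1640/5% FCS, triplicate wells. Medium removed, C13* cells (2 × 10^3/well) cocultured 24 h, read by MTT. Three experiments; IC50 by Litchfield–Wilcoxon.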

LoVo [3] = experiment: In vitro cytotoxicity against the selected tumor cell line LoVoR arising from human colon adenocarcinoma was determined; not detected; assay type: functional, cell-based
2008 [4] = experiment: Direct cytotoxicity against the selected tumor cell line 2008 was determined especially on ovarian adenocarcinoma derived cells; not detected; assay type: functional, cell-based, Homo sapiens
Mus musculus [5] = species on record: Mus musculus; experiment: Indirect antitumor effect was measured as cytotoxicity against murine macrophages; not detected; assay type: functional
Method in brief: (§3)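 Resident mouse peritoneal macrophages (heparinised PBS lavage, 2 h adherence) plated at 1 × 10^4 cells/well with a range of drug concentrations, triplicate wells, 24 h. Medium removed, C13* cells (2 × 10^3/well) added, cocultured 24 h. Lysis by MTT; specific cytotoxicity = [OD(macrophages+C13*) − OD(macrophages)]/OD(C13*). Three experiments; IC50 by Litchfield–Wilcoxon.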

C13 [6] = experiment: Direct cytotoxicity against the selected tumor cell line c13* was determined especially on ovarian adenocarcinoma derived cells; not detected; assay type: functional, cell-based, Homo sapiens
LoVo [7] = experiment: In vitro cytotoxicity against the selected tumor cell line LoVoS arising from human colon adenocarcinoma was determined; not detected; assay type: functional, cell-based
[8] = Potency ratio was determined against C13 cell line versus FAA (Flavone acetic acid); less potent; assay type: functional
Method in brief: (§4)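 Ratio IC50(FAA)/IC50(analogue) from direct 24 h MTT cytotoxicity on the named line (LoVo S, LoVo R, 2008 or C13*), concentrations up to 500 μM. IC50 values and 95% confidence limits by Litchfield–Wilcoxon method; three experiments in triplicate.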

[9] = Potency ratio was determined against human monocytes versus DMXAA (Dimethylxanthenone-4-acetic acid); assay type: functional; method in brief: as §1
[10] = Potency ratio was determined against LoVoR versus FAA (Flavone acetic acid); less potent; assay type: functional; method in brief: as §4
[11] = Potency ratio was determined against murine macrophages versus FAA (Flavone acetic acid); assay type: functional; method in brief: as §1
[12] = Potency ratio was determined against 2008 cell line versus FAA (Flavone acetic acid); less potent; assay type: functional; method in brief: as §4
2008 [13] = experiment: Direct cytotoxicity against the selected tumor cell line 2008 was determined especially on ovarian adenocarcinoma derived cells; assay type: functional, cell-based; conditions: Homo sapiens
LoVo [14] = experiment: In vitro cytotoxicity against the selected tumor cell line LoVoR arising from human colon adenocarcinoma was determined; assay type: functional, cell-based
Mus musculus [15] = species on record: Mus musculus; experiment: Indirect antitumor effect was measured as cytotoxicity with murine macrophages pretreated with compounds; assay type: functional; method in brief: as §3
[16] = Potency ratio was determined against LoVoS versus FAA (Flavone acetic acid); assay type: functional; method in brief: as §4
[17] = Potency ratio was determined against macrophages; assay type: functional; method in brief: as §1
LoVo [18] = experiment: In vitro cytotoxicity against the selected tumor cell line LoVoS arising from human colon adenocarcinoma was determined; assay type: functional, cell-based
C13 [19] = experiment: cDirect cytotoxicity against the selected tumor cell line c13* was determined especially on ovarian adenocarcinoma derived cells; assay type: functional, cell-based; conditions: Homo sapiens
C13 [20] = experiment: Direct cytotoxicity against the selected tumor cell line c13* was determined especially on ovarian adenocarcinoma derived cells; assay type: functional, cell-based; conditions: Homo sapiens
[21] = Potency ratio was determined against macrophages; more potent; assay type: functional; method in brief: as §1
[22] = Indirect antitumor effect was measured as cytotoxicity against human monocytes; not detected; assay type: functional; method in brief: as §2
[23] = Potency ratio was determined against human monocytes versus DMXAA (Dimethylxanthenone-4-acetic acid); more potent; assay type: functional; method in brief: as §1
[24] = Potency ratio was determined against LoVoR versus FAA (Flavone acetic acid); assay type: functional; method in brief: as §4
[25] = Potency ratio was determined against C13 cell line versus FAA (Flavone acetic acid); assay type: functional; method in brief: as §4
[26] = Potency ratio was determined against 2008 cell line versus FAA (Flavone acetic acid); assay type: functional; method in brief: as §4
LoVo [27] = experiment: In vitro cytotoxicity against the selected tumor cell line LoVoR arising from human colon adenocarcinoma was determined
[28] = cPotency ratio was determined against macrophages; more potent; assay type: functional; method in brief: as §1

COc1c(-c2ccc(F)cc2)oc2c(CC(=O)O)cccc2c1=O
Potency ratio [1]: 0.3 | IC50 [2]: 436 µM | IC50 (LoVo [3]): not detected | IC50 2008 [4]: not detected | IC50 (Mus musculus [5]): not detected | IC50 (C13 [6]): not detected | IC50 (LoVo [7]): not detected

COc1ccc(-c2oc3c(CC(=O)O)cccc3c(=O)c2OC)cc1
Potency ratio [8]: 0.4 | Potency ratio [9]: 0.7 | Potency ratio [10]: 0.7 | Potency ratio [11]: 1.2 | Potency ratio [12]: 0.7 | IC50 [2]: 181 µM | IC50 2008 [13]: 625 µM | IC50 (LoVo [14]): 556 µM | IC50 (Mus musculus [15]): 238 µM | Potency ratio [16]: 0.9 | Potency ratio [17]: 1.3 | IC50 (LoVo [18]): 601 µM | IC50 (C13 [19]): 548 µM

COc1c(-c2ccccc2C)oc2c(CC(=O)O)cccc2c1=O
Potency ratio [8]: 0.4 | Potency ratio [9]: 1 | Potency ratio [11]: 1.1 | IC50 [2]: 127 µM | IC50 (C13 [20]): 524 µM | IC50 (Mus musculus [15]): 248 µM | Potency ratio [21]: 1.9 | IC50 2008 [4]: not detected | IC50 (LoVo [7]): not detected

COc1c(-c2ccccc2)oc2c(CC(=O)O)cccc2c1=O
Potency ratio [8]: 0.3 | Potency ratio [10]: 0.6 | IC50 (C13 [20]): 757 µM | IC50 (LoVo [14]): 627 µM | IC50 2008 [4]: not detected | Potency ratio [16]: 0.8 | IC50 (LoVo [18]): 719 µM

COc1cccc(-c2oc3c(CC(=O)O)cccc3c(=O)c2OC)c1
Potency ratio [10]: 0.7 | Potency ratio [11]: 1.6 | IC50 [22]: not detected | IC50 (LoVo [14]): 514 µM | IC50 (Mus musculus [15]): 182 µM | IC50 2008 [4]: not detected | Potency ratio [16]: 0.7 | IC50 (LoVo [18]): 829 µM | IC50 (C13 [6]): not detected

COc1c(-c2cccc(Cl)c2)oc2c(CC(=O)O)cccc2c1=O
Potency ratio [23]: 3.7 | Potency ratio [11]: 1.2 | IC50 [2]: 36.8 µM | IC50 (LoVo [3]): not detected | IC50 (Mus musculus [15]): 239 µM | Potency ratio [21]: 6.5 | IC50 2008 [4]: not detected | Potency ratio [16]: 1 | IC50 (LoVo [18]): 534 µM | IC50 (C13 [6]): not detected

CC(C)Oc1c(-c2ccccc2)oc2c(CC(=O)O)cccc2c1=O
Potency ratio [24]: 0.9 | Potency ratio [11]: 1.3 | IC50 [22]: not detected | IC50 (LoVo [14]): 407 µM | IC50 (Mus musculus [15]): 225 µM | IC50 2008 [4]: not detected | Potency ratio [16]: 0.7 | IC50 (LoVo [18]): 815 µM | IC50 (C13 [6]): not detected

O=C(O)Cc1cccc2c(=O)cc(-c3ccccc3)oc12 [MITOFLAXONE]
Potency ratio [24]: 0.6 | Potency ratio [25]: 1 | Potency ratio [11]: 1 | Potency ratio [26]: 1 | IC50 2008 [13]: 421 µM | IC50 (C13 [20]): 233 µM | IC50 [22]: not detected | IC50 (LoVo [14]): 378 µM | IC50 (Mus musculus [15]): 285 µM | Potency ratio [16]: 1 | IC50 (LoVo [18]): 564 µM

COc1c(-c2cccc(C(F)(F)F)c2)oc2c(CC(=O)O)cccc2c1=O
Potency ratio [24]: 0.7 | Potency ratio [23]: 7.3 | IC50 [2]: 18.3 µM | IC50 (LoVo [14]): 532 µM | IC50 2008 [4]: not detected | IC50 (Mus musculus [5]): not detected | IC50 (C13 [6]): not detected | IC50 (LoVo [7]): not detected

COc1c(-c2ccc(C)cc2)oc2c(CC(=O)O)cccc2c1=O
Potency ratio [8]: 0.3 | Potency ratio [24]: 0.7 | Potency ratio [11]: 1.7 | IC50 (C13 [20]): 806 µM | IC50 [22]: not detected | IC50 (LoVo [14]): 570 µM | IC50 (Mus musculus [15]): 164 µM | IC50 2008 [4]: not detected | Potency ratio [16]: 0.9 | IC50 (LoVo [18]): 632 µM

CCOc1c(-c2ccccc2)oc2c(CC(=O)O)cccc2c1=O
Potency ratio [11]: 0.7 | IC50 (LoVo [3]): not detected | IC50 [22]: not detected | IC50 (Mus musculus [15]): 431 µM | IC50 2008 [4]: not detected | Potency ratio [16]: 0.9 | IC50 (LoVo [18]): 611 µM | IC50 (C13 [6]): not detected

COc1ccccc1-c1oc2c(CC(=O)O)cccc2c(=O)c1OC
Potency ratio [9]: 0.7 | Potency ratio [10]: 0.5 | IC50 [2]: 193 µM | IC50 2008 [4]: not detected | Potency ratio [16]: 0.6 | IC50 (LoVo [18]): 980 µM | IC50 (Mus musculus [5]): not detected | IC50 (LoVo [27]): 794 µM | IC50 (C13 [6]): not detected

COc1c(-c2cccs2)oc2c(CC(=O)O)cccc2c1=O
Potency ratio [1]: 0.6 | IC50 [2]: 213 µM | IC50 (LoVo [3]): not detected | IC50 2008 [4]: not detected | IC50 (Mus musculus [5]): not detected | IC50 (C13 [6]): not detected | IC50 (LoVo [7]): not detected

COc1c(-c2ccccc2Cl)oc2c(CC(=O)O)cccc2c1=O
Potency ratio [10]: 0.5 | Potency ratio [11]: 1 | IC50 [22]: not detected | IC50 (LoVo [14]): 780 µM | IC50 (Mus musculus [15]): 284 µM | IC50 2008 [4]: not detected | Potency ratio [16]: 0.9 | IC50 (LoVo [18]): 605 µM | IC50 (C13 [6]): not detected

COc1c(-c2ccc(Cl)cc2)oc2c(CC(=O)O)cccc2c1=O
Potency ratio [8]: 0.7 | Potency ratio [9]: 1.3 | Potency ratio [28]: 2.8 | Potency ratio [11]: 0.9 | IC50 [2]: 105 µM | IC50 (LoVo [3]): not detected | IC50 (C13 [20]): 350 µM | IC50 (Mus musculus [15]): 293 µM | IC50 2008 [4]: not detected | IC50 (LoVo [7]): not detected

COc1c(-c2cccc(C)c2)oc2c(CC(=O)O)cccc2c1=O
Potency ratio [9]: 1.2 | Potency ratio [10]: 0.6 | Potency ratio [11]: 1.2 | IC50 [2]: 113 µM | IC50 (LoVo [14]): 648 µM | IC50 (Mus musculus [15]): 234 µM | Potency ratio [21]: 2.1 | IC50 2008 [4]: not detected | Potency ratio [16]: 0.8 | IC50 (LoVo [18]): 697 µM | IC50 (C13 [6]): not detected
